We go through twelve molecules from ChEMBL document CHEMBL1147241, “Cytotoxic constituents of Isodon rubescens var. lushiensis” (J Nat Prod, 2003).

A word on the IC50: it is the midpoint of a concentration-inhibition curve.

≈ marks a conversion by molar mass, not a printed value.

The test system of one test is K562. The test can be described thus: Cytotoxicity against human K562 cells by MTT method. Type of test: functional, cell-based. The essentials: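 Improved MTT assay on K562 human leukemia cells; cis-platinum as positive control. Optical density recorded as mean ± S; IC50 calculated from OD data.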
(Tetrazolium dyes change colour on reduction, which living cells bring about.)
With `C=C1[C@@H]2C[C@@H](O)[C@H]3[C@@]4(CCC[C@@]5(C)COC(=O)[C@H]54)COC(=O)[C@]3(C2)[C@@H]1O` [GUIDONGNIN A], the 50% inhibitory concentration (IC50) came to 0.3 µg/mL (≈ 0.828 µM).

For `CO[C@@H]1OC[C@]2(C)CCC[C@]3(COC(=O)[C@@]45C[C@@H](CC[C@H]43)[C@@H](C)C5=O)[C@H]12` [LUDONGNIN F], the IC50 was > 50 µg/mL.

Regarding `CO[C@@H]1OC[C@]2(C)CCC[C@]3(COC(=O)[C@@]45C[C@@H](CC[C@H]43)[C@H](C)C5=O)[C@H]12` [LUDONGNIN G], the IC50 is > 50 µg/mL.

`C=C1C(=O)[C@]23C[C@H]1CC[C@H]2[C@@]1(CCC[C@@]2(C)CO[C@@H](OC)[C@H]21)COC3=O` [LUDONGNIN J] had a half-maximal inhibitory concentration (IC50) of 0.18 µg/mL (≈ 0.499 µM).

Take `C=C1C(=O)[C@]23C[C@H]1C[C@@H](O)[C@H]2[C@@]1(CCC[C@@]2(C)CO[C@H](OC)[C@H]21)COC3=O` [ANGUSTIFOLIN]: the IC50 came to 0.23 µg/mL (≈ 0.611 µM).

As to `C[C@H]1C(=O)[C@]23C[C@H]1CC[C@H]2[C@@]1(CCC[C@@]2(C)COC(=O)[C@H]21)COC3=O` [GUIDONGNIN B], the half-maximal inhibitory concentration (IC50) is > 50 µg/mL.

As for `CO[C@H]1OC[C@]2(C)CCC[C@]3(COC(=O)[C@@]45C[C@@H](CC[C@H]43)[C@@H](C)C5=O)[C@H]12` [LUDONGNIN I], the IC50 is > 50 µg/mL.

As for `C=C1C(=O)[C@]23C[C@H]1C[C@@H](O)[C@H]2[C@@]1(CCC[C@@]2(C)COC(=O)[C@H]21)COC3=O` [LUDONGNIN A], inhibition was half-maximal at 0.25 µg/mL (≈ 0.694 µM) (IC50).

The molecule `C=C1C(=O)[C@]23C[C@H]1C[C@@H](O)[C@H]2[C@@]1(CCC[C@@]2(C)CO[C@@H](OC)[C@H]21)COC3=O` had a half-inhibitory concentration (IC50) of 0.87 µg/mL (≈ 2.31 µM).

As for `CO[C@H]1OC[C@]2(C)CCC[C@]3(COC(=O)[C@@]45C[C@@H](CC[C@H]43)[C@H](C)C5=O)[C@H]12` [LUDONGNIN H], the half-inhibitory concentration (IC50) was > 50 µg/mL.

Turning to `C[C@H]1C(=O)[C@]23C[C@H]1C[C@@H](O)[C@H]2[C@@]1(CCC[C@@]2(C)COC(=O)[C@H]21)COC3=O` [GUIDONGNIN C], the IC50 was > 50 µg/mL.

In the case of `C=C1C(=O)[C@]23C[C@H]1CC[C@H]2[C@]1(COC3=O)C2CC[C@@]3(C)COC(O2)[C@H]31` (some centres undefined) [SCULPONEATIN J], 0.83 µg/mL (≈ 2.41 µM) corresponded to half-maximal inhibition (IC50).

Test system in another test: not listed separately
Put plainly: Cytotoxicity against human CA cells by SRB method. It counts as functional, cell-based. The gist of the method:
(§1)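 Sulforhodamine B (SRB) assay on CA liver cancer and HeLa cervical cancer cells; cis-platinum as positive control. Optical density recorded as mean ± S; IC50 calculated from OD data.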
In general terms: In SRB staining, fixed cells bind dye roughly in proportion to their protein.
`C=C1C(=O)[C@]23C[C@H]1CC[C@H]2[C@@]1(CCC[C@@]2(C)CO[C@@H](OC)[C@H]21)COC3=O` [LUDONGNIN J] gave an IC50 of 0.09 µg/mL (≈ 0.25 µM).

For the next test, the system named is HeLa. Put plainly: Cytotoxicity against human HeLa cells by SRB method. It counts as functional, cell-based. The gist of the method: as §1
On to `C=C1C(=O)[C@]23C[C@H]1CC[C@H]2[C@@]1(CCC[C@@]2(C)CO[C@@H](OC)[C@H]21)COC3=O` [LUDONGNIN J], for which half-maximal inhibition (IC50) required 0.7 µg/mL (≈ 1.94 µM).
